The text below walks through data of publication PMC3057471 (Biochemistry, 2011).

Several values for one entry are separate records, joined by “and”; a condition that tells them apart may be missing. Identical values can stand only once. Where no end group is shown, it is not given here.

Assay [1] addresses Lethocerus troponin C, F1 isoform (Lethocerus). The assay is described as follows: other fluorescence titration.
For assay [2], the target named is Lethocerus troponin C, F2 isoform (Lethocerus). In words: other fluorescence titration.
For assay [3], the target named is T1, F1 TnC (Lethocerus indicus, UniProt Q868D4).
T1 sequence (Q868D4 1-158): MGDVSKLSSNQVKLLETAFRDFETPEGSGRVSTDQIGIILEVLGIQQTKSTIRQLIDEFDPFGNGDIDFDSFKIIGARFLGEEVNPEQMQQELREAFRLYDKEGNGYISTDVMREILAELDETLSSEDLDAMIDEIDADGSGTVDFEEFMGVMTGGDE
The settings on record: C lobe of F1 TnC, essentially Ca^2+ independent; cited from earlier work.

Assay [4] has as its target T1, F1 TnC. In words: TnH peptide binding to F1 TnC by competition with melittin. As to conditions: 20 °C, 20 mM Tris-HCl pH 6.8, 100 mM NaCl. The method, boiled down: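 Competition assay: mixtures of melittin and F1 TnC were titrated with synthetic test peptides (TnH fragments; >95% HPLC, sequences MALDI-verified). Displacement was followed by melittin Trp fluorescence (excitation 280 nm, emission 290–400 nm). Conditions were 20 °C, 20 mM Tris-HCl pH 6.8, 100 mM NaCl, with 1 mM Ca2+, 5 mM Mg2+, or both.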

Another assay concerns the target T2, F2 TnC (Lethocerus indicus, UniProt Q868D3).
T2 sequence (Q868D3 1-158): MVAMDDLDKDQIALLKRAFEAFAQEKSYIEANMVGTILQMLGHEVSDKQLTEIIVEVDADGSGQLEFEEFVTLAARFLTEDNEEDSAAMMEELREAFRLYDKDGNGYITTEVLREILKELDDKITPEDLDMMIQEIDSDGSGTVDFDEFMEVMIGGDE
In words: TnH peptide binding to F2 TnC by competition with melittin. The settings on record: 20 °C, 20 mM Tris-HCl pH 6.8, 100 mM NaCl. Summed up: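 Recombinant F2 TnC was expressed in E. coli BL21(DE3), purified on Ni-NTA, His-tag cleaved with TEV, then purified by gel filtration. Melittin (0.33 μM) plus F2 TnC (1.4 μM with 1 mM Ca2+) was titrated with synthetic test peptides (TnH fragments). Binding was read by melittin Trp fluorescence (excitation 280 nm, emission 290–400 nm) at 20 °C, pH 6.8 Tris/100 mM NaCl; Mg2+ was 5 mM.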

A short description of assay [5]: Ca^2+ association constants of chromophoric chelators. Type of assay: binding. The settings on record: 20 °C, 20 mM Tris-HCl pH 6.8, 100 mM NaCl.
[6] abbreviates: 1 mM Ca^2+ and 5 mM Mg^2+, competition with melittin.
Setting [7] is: 5 mM Mg^2+, competition with melittin.

Take “TnH(30−61) peptide of Lethocerus troponin H”: the dissociation constant Kd in assay [1] was 1.3 nM and 1.9 nM and 2.2 nM.

Consider “Melittin from honey bee venom (from UniProt P01501 44-70) (peptide)”, for which the dissociation constant Kd was 840 nM and 190 nM and 770 nM in assay [2]; 41 nM and 8.3 nM and 32 nM in assay [1].

Take “YDLNSQVNDLRGKFVKPTLKKVSKYENKFAKLQKK [TnH(126−159)]”: on F1 TnC [3], the “Equilibrium dissociation constant range for F1 TnC” value is listed as “in the micromolar range”. Further, the Kd is 3700 ± 1100 nM on F1 TnC [4] (1 mM Ca^2+); 9100 ± 3200 nM at F1 TnC [4] (5 mM Mg^2+); 12200 ± 3400 nM at F1 TnC [4] (metal: none (0.2 mM EGTA)); 3500 ± 800 nM at F2 TnC (setting [6]); 3100 ± 800 nM at F2 TnC (1 mM Ca^2+, competition with melittin 0.33 μM, F2 TnC 1.4 μM); 13500 ± 3500 nM at F2 TnC (setting [7]).

Regarding “TnH(126−159) peptide of Lethocerus troponin H”, the Kd in assay [1] was 12200 nM and 3700 nM and 9100 nM.

For `O=C(O)CN(CC(=O)O)c1ccccc1OCCOc1cc([N+](=O)[O-])ccc1N(CC(=O)O)CC(=O)O` [5-nitro BAPTA], the “Equilibrium association constant for Ca^2+ (KCa)” value in assay [5] is “(4.1 ± 0.3) × 10^4 M^−1”.

Regarding `O=C(O)CN(CC(=O)O)c1ccc(Br)cc1OCCOc1cc(Br)ccc1N(CC(=O)O)CC(=O)O` [5,5′-dibromo BAPTA], the “Equilibrium association constant for Ca^2+ (KCa)” value in assay [5] is reported as “(6.3 ± 0.5) × 10^5 M^−1”.

As to “YKAKKAKKGFMTPERKKKLRLLLRKKAAEELKK [TnH(30−61)]”, on F1 TnC [3], the “Equilibrium dissociation constant range for F1 TnC” value is given as “in the nanomolar range”. In addition, the equilibrium dissociation constant (Kd) at F1 TnC [4] (1 mM Ca^2+ and 5 mM Mg^2+) is 1.3 ± 0.4 nM; at F1 TnC [4] (1 mM Ca^2+), 0.9 ± 0.2 nM; at F1 TnC [4] (5 mM Mg^2+), 2.2 ± 0.4 nM; at F1 TnC [4] (metal: none (0.2 mM EGTA)), 1.9 ± 0.6 nM; on F2 TnC (1 mM Ca^2+ (holo), competition with melittin 0.33 μM, F2 TnC 1.4 μM) it was 7.8 ± 0.15 nM; at F2 TnC (setting [6]), 6.7 ± 0.9 nM. Moreover, binding at F2 TnC (setting [7]) was characterised by a dissociation constant (Kd) of 38.5 ± 5.2 nM.

As a reminder, the Kd is the free concentration of one partner at which half of the binding sites on the other are occupied at equilibrium, for simple one-to-one binding. High values mean lower affinity, low ones higher affinity.
